Calls of active or inactive are those of the source. No cut-off for these calls is given here.
Assays:
Liver microsome [1] = assay: Drug level in human liver microsomes treated with tetraethyl (3-(5-fluoroindol-3-yl)propane-1,1-diyl)bis(phosphonate) at 5 uM preincubated for 5 mins followed by NADPH addition measured after 30 mins by LC/MS analysis; assay type: ADME; settings: 0.5 h
In short: (§1)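 Human liver microsomes (0.5 mg protein/ml) with substrate at 5 µM final in 100 mM potassium phosphate pH 7.4. Preincubated 5 min at 37 °C with shaking, then started with 1 mM NADPH. Stopped at 0 and 30 min with cold acetonitrile containing labetalol internal standard. Spun 12,000 g, 5 min, 4 °C; supernatant analysed by HPLC-MS/MS.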

Liver microsome [2] = assay: Retention time of the compound in human liver microsomes at 5 uM preincubated for 5 mins followed by NADPH addition measured after 30 mins by LC/MS analysis; assay type: ADME; settings: 0.5 h
In short: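 Microsomal incubation: 0.5 mg protein/ml, 5 µM substrate final, pH 7.4 phosphate, 5 min preincubation at 37 °C, 1 mM NADPH, quenched at 0 and 30 min with cold acetonitrile. Supernatant run by HPLC-MS/MS on a C18 column (100 × 2.1 mm, 40 °C). Mobile phases were water/0.1% formic acid and acetonitrile/0.1% formic acid at 0.3 mL/min, gradient from 0% B.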

[3] = Lipophilicity, log P of the compound; assay type: physicochemical; settings: octanol/water
Homo sapiens [4] = species on record: Homo sapiens; assay: Metal chelating activity in human PE/CA-PJ15 cells assessed as decrease in extracellular Ca2+ concentration at 30 uM by FURA-2 AM probe-based spectrophotofluorometric analysis; assay type: functional, cell-based; set-up: scale not given: the % may be the effect or the level left
In short: (§2)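 Cell suspension was diluted into HBSS with 1 mM CaCl2 and lysed with 1% Triton X-100. Ca2+/Fura-2 fluorescence after lysis was set as 100%, and bisphosphonate (10–30 µM) was then added. The fluorescence drop was followed over time and read at 30 µM. Mean of 10 experiments ± SEM.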

Homo sapiens [5] = species on record: Homo sapiens; assay: Metal chelating activity in human PE/CA-PJ15 cells assessed as change in cytosolic Ca2+ concentration at 10 to 30 uM after 50 secs using Ca2+ containing medium by FURA-2 AM probe-based spectrophotofluorometric analysis; assay type: functional, cell-based
In short: (§3)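 Cultured PE/CA-PJ15 cells loaded with FURA-2 AM for 60 min at 37 °C in the dark. Cells resuspended in HBSS pH 7.4, either Ca2+-free (0.1 mM EGTA) or with 1 mM Ca2+. Bisphosphonate added to 10 µM, then a second addition 150 s later to 30 µM. Ratio fluorescence read at ex 340/380 nm, em 510 nm, converted to [Ca2+]c. Δ[Ca2+]c (nM) taken 50 s after addition; mean of 10 experiments ± SEM.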

Homo sapiens [6] = species on record: Homo sapiens; assay: Metal chelating activity in human PE/CA-PJ15 cells assessed as change in cytosolic Ca2+ concentration at 10 to 30 uM after 50 secs using Ca2+ free medium by FURA-2 AM probe-based spectrophotofluorometric analysis; assay type: functional, cell-based; in short: as §3
Homo sapiens [7] = species on record: Homo sapiens; assay: Metal chelating activity in human PE/CA-PJ15 cells assessed as decrease in cytosolic Ca2+ concentration at 10 to 30 uM after 50 secs using Ca2+ free medium by FURA-2 AM probe-based spectrophotofluorometric analysis
Liver microsome [8] = assay: Drug metabolism in human liver microsomes assessed as radical of 3-allyl-5-fluoro-1H-indole formation by measuring remaining compound level at 5 uM preincubated for 5 mins followed by NADPH addition measured after 30 mins by LC/MS analysis; assay type: ADME; settings: 0.5 h
In short: (§4)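 Substrate at 5 µM final with human liver microsomes (0.5 mg protein/ml) in 100 mM potassium phosphate pH 7.4, preincubated 5 min at 37 °C with shaking; started with 1 mM NADPH. Stopped at 0 and 30 min with cold acetonitrile containing labetalol internal standard. Protein spun down; supernatant analysed by HPLC-MS/MS for parent remaining.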

[9] = Drug level in presence of tetraethyl (3-(indol-3-yl)propane-1,1-diyl)bis(phosphonate); assay type: physicochemical; in short: as §4
Liver microsome [10] = assay: Drug metabolism in human liver microsomes assessed as radical of 3-allyl-1H-indole/3-methyl-1H-indole formation by measuring remaining compound level at 5 uM preincubated for 5 mins followed by NADPH addition measured after 30 mins by LC/MS analysis; assay type: ADME; settings: 0.5 h; in short: as §4
Homo sapiens [11] = species on record: Homo sapiens; assay: Metal chelating activity in human PE/CA-PJ15 cells assessed as decrease in extracellular Ca2+ concentration by FURA-2 AM probe-based spectrophotofluorometric analysis; assay type: functional, cell-based; in short: as §2
Liver microsome [12] = assay: Drug level in human liver microsomes treated with tetraethyl (3-(indol-3-yl)propane-1,1-diyl)bis(phosphonate) at 5 uM preincubated for 5 mins followed by NADPH addition measured after 30 mins by LC/MS analysis; assay type: ADME; settings: 0.5 h; in short: as §1
Homo sapiens [13] = species on record: Homo sapiens; assay: Metal chelating activity in human PE/CA-PJ15 cells assessed as change in cytosolic Ca2+ concentration at 60 uM after 50 secs using Ca2+ containing medium by FURA-2 AM probe-based spectrophotofluorometric analysis; assay type: functional, cell-based
Homo sapiens [14] = species on record: Homo sapiens; assay: Metal chelating activity in human PE/CA-PJ15 cells assessed as change in cytosolic Ca2+ concentration at 60 uM after 50 secs using Ca2+ free medium by FURA-2 AM probe-based spectrophotofluorometric analysis; assay type: functional, cell-based
Homo sapiens [15] = species on record: Homo sapiens; assay: Increase in cytosolic Ca2+ concentration in human PE/CA-PJ15 cells after 50 secs using Ca2+ containing medium by FURA-2 AM probe-based spectrophotofluorometric analysis; assay type: functional, cell-based; in short: as §3

What does the source list for `[CH]=CCc1c[nH]c2ccc(F)cc12`?
Drug metabolism (Liver microsome [1]): metabolite_detected; Retention_time (Liver microsome [2]): 5.628 min

Which logP [3] does the source give for `O=P([O-])(O)C(O)(Cc1cccnc1)P(=O)(O)O.[Na+]` [RISEDRONATE SODIUM] here?
The logP was -3.6.

With `CCOP(=O)(OCC)C(CCc1c[nH]c2ccc(C(F)(F)F)cc12)P(=O)(OCC)OCC` as the molecule, how does the Activity (Homo sapiens [4]) read?
The Activity was -16.5%.

And the Activity (Homo sapiens [5])?
Its Activity is “Active”.

What about the Activity (Homo sapiens [6]) of the same molecule?
Its Activity is “Active”.

For `CC(O)(P(=O)(O)O)P(=O)(O)O` [ETIDRONATE DISODIUM], which logP ([3]; read-out: logP) is on record?
Its logP is -3.8.

For `CCOP(=O)(OCC)C(CCc1c[nH]c2ccc(F)cc12)P(=O)(OCC)OCC`, which Activity (Homo sapiens [4]) is on record?
Its Activity is -34%.

What about the Activity (Homo sapiens [7]) of the same molecule?
The Activity was “Active”.

And the Activity (Homo sapiens [5])?
Its Activity is “Active”.

And the Retention_time (Liver microsome [2])?
Its Retention_time is 8.365 min.

What about the Activity (Homo sapiens [6]) of the same molecule?
Its Activity is “Active”.

What about the Stability (Liver microsome [8]) of the same molecule?
Its Stability is 20%.

With `O=P(O)(O)C(CCc1c(C2Nc3ccccc3C2CCC(P(=O)(O)O)P(=O)(O)O)[nH]c2ccccc12)P(=O)(O)O` (stereo unspecified) as the molecule, how does the Drug metabolism [9] read?
Its Drug metabolism is “metabolite_detected”.

With `CCOP(=O)(OCC)C(CCc1c[nH]c2ccccc12)P(=O)(OCC)OCC` as the molecule, how does the Activity (Homo sapiens [4]) read?
The Activity was -73%.

And the Activity (Homo sapiens [7])?
Its Activity is “Active”.

And the Activity (Homo sapiens [5])?
The Activity was “Active”.

And the Stability (Liver microsome [10])?
Its Stability is 20%.

What about the Retention_time (Liver microsome [2]) of the same molecule?
The Retention_time was 8.142 min.

What about the Activity (Homo sapiens [11]) of the same molecule?
Its Activity is “Dose-dependent effect”.

And the Activity (Homo sapiens [6])?
Its Activity is “Active”.

Which Drug metabolism [9] does the source give for `O=P(O)(O)C(CCc1c[nH]c2ccccc12)P(=O)(O)O` here?
Its Drug metabolism is “metabolite_detected”.

Which results are given for `CCOP(=O)(OCC)C(CCc1c[nH]c2cc(C(F)(F)F)ccc12)P(=O)(OCC)OCC`?
Activity (Homo sapiens [4]): -5%; Activity (Homo sapiens [5]): Active; Activity (Homo sapiens [6]): Active

Which Drug metabolism (Liver microsome [12]) does the source give for `[CH2]c1c[nH]c2ccccc12` here?
Its Drug metabolism is “metabolite_detected”.

And the Retention_time (Liver microsome [2])?
The Retention_time was 5.183 min.

Which Activity (Homo sapiens [4]) does the source give for `NCCCC(O)(P(=O)(O)O)P(=O)(O)O` here?
The Activity was -7%.

And the Activity (Homo sapiens [5])?
Its Activity is “Active”.

And the Activity (Homo sapiens [6])?
The Activity was “Active”.

What does the source list for `O=P(O)(O)C(Cl)(Cl)P(=O)(O)O` [CLODRONATE DISODIUM]?
Activity (Homo sapiens [4]): -12%; Activity (Homo sapiens [5]): Active; logP ([3]; read-out: logP): -2.4; Activity (Homo sapiens [6]): Active

What does the source list for `[CH]=CCc1c[nH]c2ccccc12`?
Drug metabolism (Liver microsome [12]): metabolite_detected; Retention_time (Liver microsome [2]): 6.829 min

Which results are given for `CCOP(=O)(OCC)C(CCc1c[nH]c2cc(F)ccc12)P(=O)(OCC)OCC`?
Activity (Homo sapiens [4]): -18%; Activity (Homo sapiens [5]): Active; Activity (Homo sapiens [6]): Active

Which logP [3] does the source give for `NCCC(O)(P(=O)([O-])O)P(=O)([O-])O.[Na+].[Na+]` here?
Its logP is -4.7.

With `CCOP(=O)(OCC)C(CCc1c[nH]c2ccncc12)P(=O)(OCC)OCC` as the molecule, how does the Activity (Homo sapiens [4]) read?
The Activity was -6%.

What about the Activity (Homo sapiens [13]) of the same molecule?
The Activity was 67 nM.

And the Activity (Homo sapiens [7])?
Its Activity is “inactive”.

And the Activity (Homo sapiens [14])?
Its Activity is 36 nM.

What about the Activity (Homo sapiens [15]) of the same molecule?
Its Activity is “Dose-dependent effect”.

And the Activity (Homo sapiens [6])?
The Activity was “inactive”.

Source: ChEMBL document CHEMBL3621122, “Synthesis of new indole-based bisphosphonates and evaluation of their chelating ability in PE/CA-PJ15 cells” (Eur J Med Chem, 2015)
